This note sets out measurements from ChEMBL document CHEMBL1146494, “Anthrone and oxanthrone C-glycosides from Picramnia latifolia collected in Peru” (J Nat Prod, 2004).

One series relates to Lu1. The series is described as follows: Cytotoxicity against human Lu1 cells. In kind it is functional. The settings on record: read-out: ED50 (the source's name).
The subject of the next series is LNCaP. Kind of series: Cytotoxicity against human LNCAP cells. The class given is functional. The settings on record: read-out: ED50 (the source's name).
The test system of the next series is MCF7. The series is described as follows: Cytotoxicity against human MCF7 cells. In kind it is functional. The following applies: read-out: ED50 (the source's name).
A short description of series [1]: Cytotoxicity against HUVEC. The following applies: human, HUVEC cells; read-out: ED50 (the source's name). The class given is cell-based.
The test system of series [2] is Mus musculus. The series is described as follows: Toxicity in human Lu1 cells xenografted mouse at 6.25 to 50 mg/kg, ip after 4 days. The class given is organism-based. Also noted: dose 6.25-50 mg/kg, route intraperitoneal. The settings on record: in vivo, 96 h. The method in brief:
(§1)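 In vivo hollow fiber assay in mice. Fibers containing the cancer cells were implanted at intraperitoneal and subcutaneous sites. The compound was given i.p. at 6.25, 12.5, 25 and 50 mg/kg body weight per injection, once daily for 4 days. Readouts were growth of the fiber-borne cells at each site, plus body weight and overt toxicity over the test period.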
(Xenograft models place foreign cells or tissue in a host animal.)

Series [3] has as its system Mus musculus. The series is described as follows: Toxicity in human LNCAP cells xenografted mouse at 6.25 to 50 mg/kg, ip after 4 days. Also noted: dose 6.25-50 mg/kg, route intraperitoneal. In kind it is organism-based. The following applies: in vivo, 96 h. The method in brief:
as §1

Series [4] deals with Mus musculus. Kind of series: Toxicity in human MCF7 cells xenografted mouse at 6.25 to 50 mg/kg, ip after 4 days. In kind it is organism-based. More on the design: dose 6.25-50 mg/kg, route intraperitoneal. The settings on record: in vivo, 96 h. An outline of the steps:
as §1

Each structure is given as a SMILES string. In brackets after ≈: the same amount, converted by molar mass.

As for `Cc1cc(O)c2c(c1)C(=O)c1ccc(O)c(O)c1C2=O`, the EC50 with Lu1 amounted to 3 µg/mL (≈ 11.1 µM); in the series on LNCaP, 3.6 µg/mL (≈ 13.3 µM); in the series on MCF7, 4.7 µg/mL (≈ 17.4 µM). For the same molecule, the CC50 in series [1] was found to be 5 µg/mL (≈ 18.5 µM). The Activity entry in the series with Mus musculus [2], with Mus musculus [3] and in the series on Mus musculus [4] was “Non-toxic” in each case.

For the molecule `Cc1cc(O)c2c3c(cccc13)-c1cccc(O)c1C2=O`, the EC50 in the series on Lu1, with LNCaP and with MCF7 was above 5 µg/mL throughout. The CC50 in series [1] was above 5 µg/mL.

For `COc1cc(O)c2c(c1)C(=O)c1c(O)cc(C)cc1C2=O`, the EC50 with Lu1, in the series with LNCaP and in the series on MCF7 was above 5 µg/mL throughout. Also, in series [1], the CC50 is above 5 µg/mL.

Consider `Cc1cc(O)c2c(c1)-c1cccc3ccc(O)c(c13)C2=O`, for which the EC50 in the series with Lu1, with LNCaP and with MCF7 was above 5 µg/mL each time. In series [1], the CC50 is above 5 µg/mL.

Consider `CC[C@H](CC[C@@H](C)[C@H]1CC[C@H]2[C@@H]3CC=C4C[C@@H](O)CC[C@]4(C)[C@H]3CC[C@]12C)C(C)C` [BETA-SITOSTEROL], for which the EC50 with Lu1, in the series on LNCaP and in the series with MCF7 was above 5 µg/mL each time. In series [1], the CC50 is above 5 µg/mL.

In the case of `Cc1cc(O[C@@H]2O[C@H](CO)[C@@H](O)[C@H](O)[C@H]2O)c2c(c1)C(=O)c1cccc(O)c1C2=O` [CHRYSOPHANEIN], the EC50 in the series on Lu1, with LNCaP and in the series on MCF7 was above 5 µg/mL in each case. For the same molecule, the CC50 in series [1] was above 5 µg/mL.

Turning to `Cc1cc(O)c2c(c1)C(=O)c1cccc(O)c1C2=O` [CHRYSOPHANOL], the EC50 in the series with Lu1, in the series on LNCaP and with MCF7 was above 5 µg/mL in each case. Further, in series [1], the CC50 is above 5 µg/mL.

For `Cc1cc(O)c2c(c1)[C@@H](C[C@H]1OC[C@@H](OC(=O)c3ccccc3)[C@@H](O)[C@@H]1O)c1cccc(O)c1C2=O` [PICRAMNIOSIDE G], the EC50 in the series on Lu1, in the series with LNCaP and with MCF7 was above 5 µg/mL throughout. Moreover, the CC50 in series [1] was above 5 µg/mL.

Turning to `Cc1cc(O)c2c(c1)[C@H](C[C@H]1OC[C@@H](OC(=O)c3ccccc3)[C@@H](O)[C@@H]1O)c1cccc(O)c1C2=O` [PICRAMNIOSIDE H], the EC50 in the series on Lu1, with LNCaP and in the series on MCF7 was above 5 µg/mL throughout. For the same molecule, the CC50 in series [1] was above 5 µg/mL.

As to `Cc1cc(O)c2c(c1)C(=O)c1cccc(O[C@@H]3O[C@H](CO)[C@@H](O)[C@H](O)[C@H]3O)c1C2=O` [PULMATIN], the EC50 in the series on Lu1, with LNCaP and in the series on MCF7 was above 5 µg/mL in each case. Further, in series [1], the CC50 was above 5 µg/mL.

With `COc1cc2ccc(=O)oc2cc1O` [SCOPOLETIN], the EC50 with Lu1, in the series on LNCaP and with MCF7 was above 5 µg/mL throughout. Also, the CC50 in series [1] was above 5 µg/mL.

Take `CC[C@H](CC[C@@H](C)[C@H]1CC[C@H]2[C@@H]3CC=C4C[C@@H](O[C@@H]5O[C@H](CO)[C@@H](O)[C@H](O)[C@H]5O)CC[C@]4(C)[C@H]3CC[C@]12C)C(C)C` [SITOGLUSIDE]: the EC50 in the series on Lu1, with LNCaP and in the series on MCF7 was above 5 µg/mL in each case. Besides, the CC50 in series [1] is above 5 µg/mL.

For the molecule `O=c1ccc2ccc(O)cc2o1` [UMBELLIFERONE], the EC50 in the series with Lu1, in the series on LNCaP and in the series on MCF7 was above 5 µg/mL in each case. In series [1], the CC50 is above 5 µg/mL.
